OX1R antag-1 = OX1R (HCRTR1) antagonists, primary screen, fluorescence, CHO/OX1R cells, Fluo-8 calcium, orexin A; Orexin/Hypocretin receptor type 1 (Homo sapiens), O43613; Fluo-8 calcium fluorescence; inhibition, % at 5 µM; actives 0.43% (n = 330,000); AID 434989, 2010;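 active means inhibition above its plate's threshold, mean inhibition of all tested compounds on the plate plus 3 SD, cut at about 37% in these data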;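 further: 0% = orexin A challenge wells and 100% = SB-334867-A antagonist wells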
Target sequence (O43613 whole entry, looked up): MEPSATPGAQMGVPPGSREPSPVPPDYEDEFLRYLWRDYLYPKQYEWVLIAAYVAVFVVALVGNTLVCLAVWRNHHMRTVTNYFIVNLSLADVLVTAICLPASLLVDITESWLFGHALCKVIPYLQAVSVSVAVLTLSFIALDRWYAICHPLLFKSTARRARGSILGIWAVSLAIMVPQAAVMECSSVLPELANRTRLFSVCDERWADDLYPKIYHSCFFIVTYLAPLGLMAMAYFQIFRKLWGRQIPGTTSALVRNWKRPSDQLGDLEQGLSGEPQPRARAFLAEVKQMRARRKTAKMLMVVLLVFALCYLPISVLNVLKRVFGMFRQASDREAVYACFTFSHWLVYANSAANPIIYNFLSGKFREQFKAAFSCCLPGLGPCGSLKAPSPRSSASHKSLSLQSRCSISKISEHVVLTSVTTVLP
GPR7 antagonist = GPR7 receptor antagonists, primary screen, cell-based, fluorescence, single concentration; inhibition, % at 4.4 µM; GPR7-expressing cells, fluorescence antagonist assay; AID 1861, 2009; actives 1.1% (n = 290,000); Neuropeptides B/W receptor type 1 (Homo sapiens), P48145; in the data active means inhibition above about 16%, passing the limit was not always enough;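 further: cells stimulated with the agonist NPW; 0% = agonist with vehicle and 100% = vehicle without agonist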
OX1R antag-2 = antagonists of human orexin 1 receptor (OX1R). Orexin/Hypocretin receptor type 1 (Homo sapiens), O43613. OX1R-expressing cells, FRET antagonist read-out. inhibition, % at 6.6 µM. actives 1.8% (n = 330,000). AID 485270, 2010; in the data active means inhibition mostly above about 38%, no sharp cut-off; inactive means mostly below about 40%;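 further: 0% = agonist challenge alone and 100% = reference antagonist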
TAAR1 ag = human TAAR1 agonists, primary screen, Fluo-8 calcium fluorescence, CHO RD-HGA16 cells; activation, % at 3 µM; AID 624467, 2012; actives 0.99% (n = 360,000); Trace amine-associated receptor 1 (Homo sapiens), Q96RJ0; vehicle wells 0%, saturating PEA agonist 100%;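 active means activation above the mean activation of all test compounds in the run plus 3 SD, cut at about 38% in these data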
Target sequence (Q96RJ0 whole entry, looked up): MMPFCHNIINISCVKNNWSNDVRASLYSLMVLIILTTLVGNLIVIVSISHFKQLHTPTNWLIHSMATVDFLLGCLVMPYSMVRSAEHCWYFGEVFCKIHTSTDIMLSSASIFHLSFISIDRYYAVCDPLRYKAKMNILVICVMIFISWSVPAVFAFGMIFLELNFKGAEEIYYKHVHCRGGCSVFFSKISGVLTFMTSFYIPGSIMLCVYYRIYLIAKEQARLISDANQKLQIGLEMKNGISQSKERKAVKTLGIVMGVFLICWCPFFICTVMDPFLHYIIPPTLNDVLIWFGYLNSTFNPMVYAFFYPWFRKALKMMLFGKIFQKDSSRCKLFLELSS
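Repeats: no replicates (n 1) | Material: CHO-derived RD-HGA16 cells with stable Gα16 and human TAAR1 | Technique: Kinetic Fluo-8 calcium fluorescence | Schedule: 17-24 h seeding, 75 min 37 °C dye, 30 min RT | Evaluation: % activation from peak over basal fluorescence ratio, DMSO-to-PEA scaled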
TAAR1 antagonist = human TAAR1 antagonists, primary screen, Fluo-8 calcium fluorescence, CHO RD-HGA16 cells; inhibition, % at 3 µM; AID 624466, 2012; actives 1.5% (n = 360,000); Trace amine-associated receptor 1 (Homo sapiens), Q96RJ0; antagonist;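 active means inhibition above a per-plate cutoff, the mean inhibition of test compounds on that plate plus 3 SD, cut at about 49% in these data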;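 further: 0% = DMSO plus EC80 beta-PEA response and 100% = DMSO alone without agonist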
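Test system: RD-HGA16 CHO cells with stable hTAAR1 and Gα16 / Probe or stimulus: EC80 β-phenethylamine stimulus / Times: seeding 17-24 h prior, 75-min 37 °C, 30-min RT dye loading / Detection: Fluo-8 calcium-sensitive fluorescence / Read-out basis: % inhibition scaled between DMSO and EC80 PEA controls / Repeats: singlicate, one well per test compound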
CHO parental Ca = ATP-evoked calcium signal inhibitors, parental CHO, primary screen, counter-screen for OX1R antagonist project, cell-based, fluorescence, Fluo-8 calcium dye; parental CHO-K1, ATP-induced calcium, Fluo-8 fluorescence; inhibition, % at 5.6 µM; actives 0.63% (n = 330,000); AID 463079, 2010;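 active means inhibition above that plate's mean sample inhibition plus 3 SD, cut at about 26% in these data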;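 further: 0% = ATP-challenged DMSO wells and 100% = DMSO wells without ATP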
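Material: Parental CHO cells | Reagent: ATP | Compound dosing: Single nominal dose of 5.6 µM per compound | Detection: Intracellular calcium via Fluo-8 no-wash fluorescent dye | Read-out: % inhibition of ATP-induced calcium mobilization | Benchmarks: Low control ATP plus DMSO, high control DMSO only | Replicates: Singlicate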
GPR7 antag cf = GPR7 receptor antagonists, confirmation, cell-based, fluorescence, single concentration | shares compounds with GPR7 antagonist | GPR7-expressing cells, calcium fluorescence antagonist mode | inhibition, % at 4.4 µM | actives 52% (n = 2,400) | AID 1952, 2009; in the data active means inhibition above about 24%;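 further: stimulated with the GPR7 agonist NPW; 0% = agonist plus vehicle and 100% = vehicle alone without agonist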
MCHR1 antagonist = MCHR1 antagonists in cells, counter-screen for GPR7 antagonist project, cell-based, fluorescence, human; AID 2148, 2009; actives 62% (n = 2,400); shares compounds with GPR7 antagonist; inhibition, % at 4.4 µM; MCHR1-expressing cells, fluorescence antagonist assay; in the data active means inhibition above about 22%;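 further: 0% = vehicle with agonist and 100% = vehicle without agonist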
* hit, by the source's call; / = no result shown. Rows were chosen to be rich in hits. Some 4.6% of all compounds tested hit in one or more screens of this group.

SMILES	OX1R antag-1	GPR7 antagonist	OX1R antag-2	TAAR1 ag	TAAR1 antagonist	CHO parental Ca	GPR7 antag cf	MCHR1 antagonist
c1ccc(CNCCC(Cc2ccccc2)c2ccco2)cc1 (centres undefined)	-38.0	23.3*	12.9	15.8	-8.8	-46.7	28.3*	35.2*
CCN(C(=O)c1cc2c(s1)-c1ccccc1OC2)c1cc(OC)ccc1OC	-8.0	31.5*	13.7	-0.1	-8.9	34.6*	49.7*	55.5*
O=C1/C(=N\O)Cc2ccccc21	-3.4	27.3*	14.8	6.8	17.6	-8.3	6.3	-0.5
Cc1cccc(C)c1N(CC(O)Cn1c2ccccc2c2ccccc21)S(C)(=O)=O (centres undefined)	13.5	28.9*	31.7	9.0	19.0	-8.8	37.4*	36.4*
O=C(CNC(=O)c1cccs1)OCC(=O)c1ccc([N+](=O)[O-])cc1	3.6	-7.3	33.7	0.5	-11.7	-11.2	/	/
CC(=O)c1cccc(NC(=O)c2cc(-c3ccncc3)nc3ccccc23)c1	-1.6	/	-3.7	10.3	46.2	-6.0	/	/
COc1ccc(Nc2sc(C(=O)Nc3cccc(Cl)c3)c(N)c2C(=O)Nc2ccccc2OC)cc1	50.7*	50.3*	-0.1	/	/	47.5*	77.4*	86.0*
CSc1ccc(CN2CCC(n3nccc3NC(=O)CCCc3ccccc3)CC2)cc1	-26.7	-7.0	-4.9	11.8	11.2	-26.4	/	/
CC(C)(C)C(=O)N1CCn2c1nc1ccccc12	-3.1	-3.6	0.5	0.0	-27.6	9.8	/	/
COc1cccc(C(=O)Nc2ccc(C(=O)c3ccncc3)cc2)c1	13.2	23.0*	19.6	12.2	12.9	7.6	23.4	47.1*
Nc1ccn([C@@H]2O[C@H](CNCc3cc(Br)ccc3OCc3ccccc3)[C@@H](O)[C@H]2O)c(=O)n1	/	/	/	0.2	-4.2	/	/	/
O=c1[nH]c(=O)n(Cc2ccc(Oc3ccccc3)cc2)cc1Br	-5.9	18.8	15.0	9.3	15.6	-2.9	/	/
CN(C(=O)c1cc([N+](=O)[O-])ccc1N1CCCC1)C1CCCCC1	-25.9	33.5*	31.4	-1.6	2.0	-20.4	29.3*	24.0*
COc1ccc(Nc2ccc([N+](=O)[O-])c3nonc23)c(OC)c1	-33.8	4.8	50.5	-3.9	-0.7	-16.5	/	/
CCCC[N+](CC#CCO)(CC#Cc1ccccc1)CCCC	4.5	25.2*	4.8	1.0	-25.6	-2.5	25.4*	25.8*
COc1ccc(CC2(CO)CCN(C(C)Cc3ccc(Cl)cc3)CC2)cc1 (centres undefined)	-30.8	21.3*	4.5	13.6	-5.6	-14.8	4.6	20.3
CSCCC(C(=O)NC(C)(C)C)n1c(-c2cccc(NC(C)=O)c2)nc2ccccc21 (centres undefined)	/	/	/	-0.4	-12.4	/	/	/
CC1CCN(S(=O)(=O)N2CCC(C(=O)NCc3ccc(F)cc3Cl)CC2)CC1	/	/	/	3.0	6.1	/	/	/
Cc1ccnc(Nc2nc(-c3ccc(O)c(O)c3)cs2)c1	12.4	40.6*	9.5	1.4	14.2	10.9	56.9*	48.3*
COc1ccc2c(c1)C(=O)C(=O)N2CC1COc2ccccc2O1 (centres undefined)	-5.5	30.7*	-6.7	-0.7	25.7	-10.6	20.5	26.7*
Cc1cc(OCc2ccc(C(=O)n3cccn3)o2)ccc1Cl	-3.7	8.7	23.1	5.4	4.3	-9.3	/	/
COc1ccc(N(C)S(=O)(=O)c2cccc(C(=O)NCC3CCCCC3)c2)cc1	/	25.9*	/	3.1	-10.0	/	37.6*	37.5*
CCOC(=O)C1(CCOc2ccccc2)CCN(Cc2cccc(OC)c2OC)CC1	-16.8	32.4*	21.6	4.5	-3.5	37.4*	24.2*	54.3*
O=C(O)CCCC(=O)OCCCc1cc2ccccc2c(=O)o1	/	/	/	4.6	-8.8	/	/	/
S=C(NCc1ccccc1)NCc1cccc(Cl)c1	/	-9.9	/	1.6	-9.5	/	/	/
SMILES	OX1R antag-1	GPR7 antagonist	OX1R antag-2	TAAR1 ag	TAAR1 antagonist	CHO parental Ca	GPR7 antag cf	MCHR1 antagonist
COC(=O)C1=C(C)N(Cc2ccc(C(F)(F)F)cc2)C(=NCC2CC2)NC1c1cccc(Cl)c1 (centres undefined)	/	/	/	24.9	38.8	/	/	/
COC(=O)[C@]12C[C@H](CC(=O)NCCC(C)C)C(=O)N(CCC3=CCCCC3)C1=C[C@H](COCc1ccccc1)O[C@@H]2C	/	/	/	0.0	-16.0	/	/	/
COc1cccc(CNCCc2c[nH]c3ccccc23)c1OCc1ccccc1	10.1	56.1*	5.8	19.3	53.9*	17.9	59.9*	67.2*
Clc1ccc(CN(Cc2ccc(Cl)cc2)c2nn[nH]n2)cc1	2.1	26.5*	30.7	-1.6	0.1	-4.5	24.9*	20.8
Cc1c(COC(=O)NC(C)C)c(COC(=O)NC(C)C)c2n1CS(=O)(=O)C2	/	/	/	-0.1	-2.5	/	/	/
Cc1cc(Cl)ccc1OCC(O)CNCCc1ccc(S(N)(=O)=O)cc1 (centres undefined)	-14.3	67.5*	1.2	3.2	8.0	-5.4	65.6*	72.8*
CC(=O)OC[C@@H]1CN(Cc2cccc(C(F)(F)F)c2)C[C@H](n2cnc3c(N4CCOCC4)ncnc32)O1	/	/	/	-1.4	-13.9	/	/	/
CCCCn1c(SCC(=O)Nc2cc(C(F)(F)F)ccc2Cl)nnc1C(CC)N(C)C (centres undefined)	-1.4	2.4	12.3	4.4	-3.4	-10.0	/	/
CCNC(=S)N1CCN(c2ccc([N+](=O)[O-])cc2)CC1	-20.3	27.2*	47.0	11.6	-1.6	-4.6	9.6	12.2
Cc1ccc(C(=O)N2CCCCC2)cc1S(=O)(=O)N1CCCCCC1	-21.4	21.5*	11.3	11.7	4.8	-4.6	25.5*	5.3
S=C(NCCc1cccc(Cl)c1)NCc1ccccc1	/	22.7*	/	/	/	/	13.6	20.5

From PubChem
